# Key:
# Assay type in all cases: functional
# [1] = system: BT-549; assay: Cytotoxicity against human BT549 cells
# Method in brief: (§1)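 Tested in a 60-cell-line human tumor panel screen; the read-out is growth inhibition, reported as GI50 for each cell line.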
# [2] = system: HT-29; assay: Cytotoxicity against human HT-29 cells; method in brief: as §1
# [3] = system: SF-268; assay: Cytotoxicity against human SF268 cells; method in brief: as §1
# [4] = Cytotoxicity against human NCI-ADR-RES cells; method in brief: as §1
# [5] = system: A498; assay: Cytotoxicity against human A498 cells; method in brief: as §1
# [6] = system: HCC 2998; assay: Cytotoxicity against human HCC2998 cells; method in brief: as §1
# [7] = system: MOLT-4; assay: Cytotoxicity against human MOLT4 cells; method in brief: as §1
# [8] = Cytotoxicity against human UACC62 cells
# Method in brief: (§2)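 Cell line run as part of the 60-cell-line screening panel; growth inhibition was reported as a GI50 for each line.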
# [9] = system: ACHN; assay: Cytotoxicity against human ACHN cells; method in brief: as §1
# [10] = Cytotoxicity against human OVCAR3 cells; method in brief: as §1
# [11] = system: PC-3; assay: Cytotoxicity against human PC3 cells; method in brief: as §1
# [12] = Cytotoxicity against human UO31 cells; method in brief: as §2
# [13] = system: LOX IMVI; assay: Cytotoxicity against human LOXIMVI cells; method in brief: as §1
# [14] = system: MCF7; assay: Cytotoxicity against human MCF7 cells; method in brief: as §1
# [15] = system: 786-0; assay: Cytotoxicity against human 786-0 cells; method in brief: as §1
# [16] = Cytotoxicity against human OVCAR4 cells; method in brief: as §1
# [17] = system: HCT-116; assay: Cytotoxicity against human HCT116 cells; method in brief: as §1
# [18] = system: NCI-H226; assay: Cytotoxicity against human NCI-H226 cells; method in brief: as §1
# [19] = system: SNB-75; assay: Cytotoxicity against human SNB75 cells; method in brief: as §2
# [20] = system: HL-60(TB); assay: Cytotoxicity against human HL-60(TB) cells
# Method in brief: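 Tested within the NCI 60-cell-line screen, with GI50 as the read-out. Values are the average of two independent experiments. The lowest concentration tested was 10 nM.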
# [21] = system: A549; assay: Cytotoxicity against human A549 cells; method in brief: as §1
# [22] = system: SN12C; assay: Cytotoxicity against human SN12C cells; method in brief: as §1
# [23] = system: CAKI-1; assay: Cytotoxicity against human Caki1 cells; method in brief: as §1
# [24] = system: KM12; assay: Cytotoxicity against human KM12 cells; method in brief: as §1
# [25] = system: SK-MEL-5; assay: Cytotoxicity against human SK-MEL-5 cells; method in brief: as §1
# [26] = system: U-251; assay: Cytotoxicity against human U251 cells; method in brief: as §2
# [27] = system: MDA-MB-435; assay: Cytotoxicity against human MDA-MB-435 cells; method in brief: as §1
# [28] = system: CCRF-CEM; assay: Cytotoxicity against human CCRF-CEM cells
# [29] = system: SR; assay: Cytotoxicity against human SR cells; method in brief: as §2
# [30] = system: M14; assay: Cytotoxicity against human M14 cells; method in brief: as §1
# [31] = system: RXF 393; assay: Cytotoxicity against human RXF393 cells; method in brief: as §1
# [32] = Cytotoxicity against human OVCAR8 cells; method in brief: as §1
# [33] = system: TK-10; assay: Cytotoxicity against human TK10 cells; method in brief: as §2
# [34] = system: NCI-H460; assay: Cytotoxicity against human NCI-H460 cells; method in brief: as §1
# [35] = system: MDA-MB-231; assay: Cytotoxicity against human MDA-MB-231 cells; method in brief: as §1
# [36] = system: HOP-62; assay: Cytotoxicity against human HOP62 cells; method in brief: as §1
# [37] = system: SK-OV-3; assay: Cytotoxicity against human SKOV3 cells; method in brief: as §1
# [38] = Cytotoxicity against human UACC257 cells; method in brief: as §2
# [39] = system: MDA-MB-468; assay: Cytotoxicity against human MDA-MB-468 cells; method in brief: as §1
# [40] = system: SF-295; assay: Cytotoxicity against human SF295 cells; method in brief: as §1
# [41] = system: NCI-H322M; assay: Cytotoxicity against human NCI-H322M cells; method in brief: as §1
# [42] = system: SNB-19; assay: Cytotoxicity against human SNB19 cells; method in brief: as §1
# [43] = system: SK-MEL-2; assay: Cytotoxicity against human SK-MEL-2 cells; method in brief: as §1
# [44] = read-out: pLC50 (the source's name) (converted)
smiles,measurement,setting,value
COc1cc(/C=C/c2cc(OC)c3ccn(C)c3c2)cc2c1O[C@]1(C)CC[C@@H](O)C(C)(C)[C@H]1C2,GI50,[1],2.82 µM
same,CC50,[1]; [44],> 100 µM
same,TGI,[1]; read-out: pTGI (converted),30.9 µM
same,GI50,[2],1.26 µM
same,CC50,[2]; [44],43.7 µM
same,TGI,[2]; read-out: pTGI (converted),5.62 µM
same,GI50,[3],2.09 µM
same,CC50,[3]; [44],> 100 µM
same,TGI,[3]; read-out: pTGI (converted),69.2 µM
same,GI50,[4],6.46 µM
same,CC50,[4]; [44],> 100 µM
same,TGI,[4]; read-out: pTGI (converted),> 100 µM
same,GI50,[5],0.407 µM
same,CC50,[5]; [44],> 100 µM
same,TGI,[5]; read-out: pTGI (converted),8.13 µM
same,GI50,[6],5.25 µM
same,CC50,[6]; [44],75.9 µM
same,TGI,[6]; read-out: pTGI (converted),25.1 µM
same,GI50,[7],0.437 µM
same,CC50,[7]; [44],> 100 µM
same,TGI,[7]; read-out: pTGI (converted),8.51 µM
same,GI50,[8]; UACC-62,0.355 µM
same,CC50,"[8]; UACC-62, read-out: pLC50 (the source's name) (converted)",23.4 µM
same,TGI,"[8]; UACC-62, read-out: pTGI (converted)",2.19 µM
same,GI50,[9],1 µM
same,LC50 (concentration killing 50% of cells),[9],> 100 µM
same,TGI,[9]; read-out: pTGI (converted),87.1 µM
same,GI50,[10]; OVCAR-3,6.46 µM
same,CC50,"[10]; OVCAR-3, read-out: pLC50 (the source's name) (converted)",57.5 µM
same,TGI,"[10]; OVCAR-3, read-out: pTGI (converted)",23.4 µM
same,GI50,[11],0.692 µM
same,LC50,[11],> 100 µM
same,TGI,[11]; read-out: pTGI (converted),83.2 µM
same,GI50,[12]; UO-31,0.501 µM
same,LC50,[12]; UO-31,> 100 µM
same,TGI,"[12]; UO-31, read-out: pTGI (converted)",3.02 µM
same,GI50,[13],1.62 µM
same,CC50,[13]; [44],79.4 µM
same,TGI,[13]; read-out: pTGI (converted),17 µM
same,GI50,[14],1.51 µM
same,LC50,[14],66.1 µM
same,TGI,[14]; read-out: pTGI (converted),14.5 µM
same,GI50,[15],0.214 µM
same,LC50 (concentration killing 50% of cells),[15],> 100 µM
same,TGI,[15]; read-out: pTGI (converted),2.4 µM
same,GI50,[16]; OVCAR-4,3.89 µM
same,CC50,"[16]; OVCAR-4, read-out: pLC50 (the source's name) (converted)",> 100 µM
same,GI50,[17],1.23 µM
same,CC50,[17]; [44],51.3 µM
same,TGI,[17]; read-out: pTGI (converted),15.1 µM
same,GI50,[18],6.03 µM
same,TGI,[18]; read-out: pTGI (converted),> 100 µM
same,GI50,[19],0.363 µM
same,CC50,[19]; [44],> 100 µM
same,TGI,[19]; read-out: pTGI (converted),11.5 µM
same,GI50,[20],1.2 µM
same,CC50,[20]; [44],> 100 µM
same,TGI,[20]; read-out: pTGI (converted),38.9 µM
same,GI50,[21],1.91 µM
same,CC50,[21]; [44],> 100 µM
same,TGI,[21]; read-out: pTGI (converted),> 100 µM
same,GI50,[22],6.03 µM
same,LC50,[22],> 100 µM
same,TGI,[22]; read-out: pTGI (converted),> 100 µM
same,GI50,[23],0.692 µM
same,LC50,[23],> 100 µM
same,TGI,[23]; read-out: pTGI (converted),4.79 µM
same,GI50,[24],2 µM
same,CC50,[24]; [44],41.7 µM
same,TGI,[24]; read-out: pTGI (converted),11.2 µM
same,GI50,[25],0.513 µM
same,CC50,[25]; [44],2.24 µM
same,TGI,[25]; read-out: pTGI (converted),1.07 µM
same,GI50,[26],0.355 µM
same,CC50,[26]; [44],69.2 µM
same,TGI,[26]; read-out: pTGI (converted),15.5 µM
same,GI50,[27],1.02 µM
same,CC50,[27]; [44],91.2 µM
same,TGI,[27]; read-out: pTGI (converted),20.9 µM
same,GI50,[28],0.457 µM
same,CC50,[28]; [44],> 100 µM
same,TGI,[28]; read-out: pTGI (converted),9.33 µM
same,GI50,[29],0.513 µM
same,CC50,[29]; [44],> 100 µM
same,TGI,[29]; read-out: pTGI (converted),> 100 µM
same,GI50,[30],0.575 µM
same,CC50,[30]; [44],45.7 µM
same,TGI,[30]; read-out: pTGI (converted),16.6 µM
same,GI50,[31],0.0447 µM
same,LC50,[31],4.27 µM
same,TGI,[31]; read-out: pTGI (converted),0.275 µM
same,GI50,[32]; OVCAR-8,9.33 µM
same,CC50,"[32]; OVCAR-8, read-out: pLC50 (the source's name) (converted)",> 100 µM
same,TGI,"[32]; OVCAR-8, read-out: pTGI (converted)",> 100 µM
same,GI50,[33],3.16 µM
same,LC50,[33],> 100 µM
same,TGI,[33]; read-out: pTGI (converted),93.3 µM
same,GI50,[34],1.07 µM
same,CC50,[34]; [44],61.7 µM
same,TGI,[34]; read-out: pTGI (converted),12 µM
same,GI50,[35],1.48 µM
same,LC50,[35],> 100 µM
same,TGI,[35]; read-out: pTGI (converted),33.9 µM
same,GI50,[36],0.617 µM
same,CC50,[36]; [44],28.8 µM
same,TGI,[36]; read-out: pTGI (converted),3.8 µM
same,GI50,[37],2.57 µM
same,LC50,[37],> 100 µM
same,TGI,[37]; read-out: pTGI (converted),> 100 µM
same,GI50,[38]; UACC-257,2.45 µM
same,CC50,"[38]; UACC-257, read-out: pLC50 (the source's name) (converted)",> 100 µM
same,TGI,"[38]; UACC-257, read-out: pTGI (converted)",35.5 µM
same,GI50,[39],1.23 µM
same,LC50,[39],> 100 µM
same,GI50,[40]; read-out: GI50,0.17 µM
same,GI50,[40]; read-out: pGI50 (converted),0.17 µM
same,CC50,[40]; [44],7.08 µM
same,TGI,[40]; read-out: pTGI (converted),0.537 µM
same,GI50,[41],18.2 µM
same,CC50,[41]; [44],> 100 µM
same,TGI,[41]; read-out: pTGI (converted),> 100 µM
same,GI50,[42],1.38 µM
same,CC50,[42]; [44],> 100 µM
same,TGI,[42]; read-out: pTGI (converted),> 100 µM
same,GI50,[43],0.851 µM
same,CC50,[43]; [44],> 100 µM
same,TGI,[43]; read-out: pTGI (converted),20.4 µM

# From ChEMBL document CHEMBL3232844, “Synthesis and structure activity relationships of schweinfurthin indoles” (2014)
